Active and inactive are the calls of the source. The rule behind the calls is not given here.
Columns and labels:
[1] = test system: Panel ovarian (Carcinoma cell lines); experiment: Anticancer activity against human Panel ovarian (Carcinoma cell lines) assessed as total growth inhibition incubated for 48 hrs by Sulphorhodamine B assay; format: functional
[2] = test system: Panel renal (Carcinoma cell lines); experiment: Anticancer activity against human Panel renal (Carcinoma cell lines) assessed as cell growth inhibition incubated for 48 hrs by Sulphorhodamine B assay; format: functional
How it was run: (§1)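 NCI-60 five-dose screen. Cells in RPMI 1640 with 5% FBS and 2 mM L-glutamine were plated at 5,000–40,000 cells/well and held 24 h before dosing. Compounds came from DMSO stocks and were given at five concentrations (10-fold or ½-log dilutions) for 48 h at 37 °C. Adherent cells were TCA-fixed and stained with SRB; A515 was read. GI50 was set from growth = 50% and TGI from Ti = Tz, using Tz/C/Ti.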

[3] = test system: Panel breast (Carcinoma cell lines); experiment: Anticancer activity against human Panel breast (Carcinoma cell lines) assessed as total growth inhibition incubated for 48 hrs by Sulphorhodamine B assay; format: functional; how it was run: as §1
Calf thymus DNA [4] = experiment: Binding affinity to calf thymus DNA assessed as decrease in maximum emission wavelength at pH 7.4 at 10 uM by fluorescence spectroscopy; format: nucleic-acid assay; settings: Bos taurus
How it was run: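 Compound was held constant (10 μM per legend; 20 μM in methods) and titrated with ct-DNA (0–20 μM) in 10 mM phosphate buffer, pH 7.4. Emission spectra were excited at 300 nm, with a buffer-only control. Binding constant came from a Benesi–Hildebrand plot.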

[5] = test system: Panel renal (Carcinoma cell lines); experiment: Anticancer activity against human Panel renal (Carcinoma cell lines) assessed as total growth inhibition incubated for 48 hrs by Sulphorhodamine B assay; format: functional
[6] = test system: Panel prostate (Carcinoma cell lines); experiment: Anticancer activity against human Panel prostate (Carcinoma cell lines) assessed as cell growth inhibition incubated for 48 hrs by Sulphorhodamine B assay; format: functional; how it was run: as §1
Albumin = Albumin (Bos taurus, UniProt P02769); experiment: Binding affinity to bovine serum albumin assessed as decrease in fluorescence intensity at pH 7.4 at 0 to 30 uM by fluorescence quenching method; settings: cattle
Calf thymus DNA [7] = experiment: Binding affinity to calf thymus DNA assessed as hypochromicity at pH 7.4 at 10 uM by UV-vis absorption spectroscopy; format: nucleic-acid assay; settings: Bos taurus
How it was run: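 Absorption titration at 300 K in a 1 cm cell, background subtracted. Compound was fixed (10 μM per legend; 20 μM in methods) with ct-DNA added up to 15–20 μM in 10 mM phosphate buffer, pH 7.4 (A260/A280 1.82). A buffer-addition control was run. K was taken from the 1/(Af−Aobs) vs 1/[DNA] fit.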

[8] = test system: Panel melanoma (Carcinoma cell lines); experiment: Anticancer activity against human Panel melanoma (Carcinoma cell lines) assessed as cell growth inhibition incubated for 48 hrs by Sulphorhodamine B assay; format: functional; how it was run: as §1
[9] = test system: Panel colon (Carcinoma cell lines); experiment: Anticancer activity against human Panel colon (Carcinoma cell lines) assessed as lethality incubated for 48 hrs by Sulphorhodamine B assay; format: functional
[10] = test system: Panel colon (Carcinoma cell lines); experiment: Anticancer activity against human Panel colon (Carcinoma cell lines) assessed as cell growth inhibition incubated for 48 hrs by Sulphorhodamine B assay; format: functional; how it was run: as §1
[11] = biological target: DNA topoisomerase 2-alpha (Homo sapiens) (UniProt P11388); experiment: Inhibition of human DNA topoisomerase II-alpha mediated supercoiled pHOT1 plasmid DNA relaxation at 75 uM incubated for 30 mins by ethidium bromide staining based agarose gel electrophoresis analysis
How it was run: (§2)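 Reaction buffer: 50 mM Tris-Cl pH 8.0, 120 mM KCl, 10 mM MgCl2, 0.5 mM ATP, 0.5 mM DTT. Each reaction held 500 ng supercoiled pHOT1 and 1 U human Topo IIα, with compound at 10–100 μM, for 30 min at 37 °C. Reactions were stopped with glycerol/EDTA/bromophenol blue, run on 1% agarose in TBE, and stained with ethidium bromide. Etoposide 25 μM was the positive control.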

[12] = test system: Panel breast (Carcinoma cell lines); experiment: Anticancer activity against human Panel breast (Carcinoma cell lines) assessed as cell growth inhibition incubated for 48 hrs by Sulphorhodamine B assay; format: functional; how it was run: as §1
[13] = test system: Panel CNS (Carcinoma cell lines); experiment: Anticancer activity against human Panel CNS (Carcinoma cell lines) assessed as lethality incubated for 48 hrs by Sulphorhodamine B assay; format: functional
[14] = test system: Panel prostate (Carcinoma cell lines); experiment: Anticancer activity against human Panel prostate (Carcinoma cell lines) assessed as lethality incubated for 48 hrs by Sulphorhodamine B assay; format: functional
[15] = test system: Panel breast (Carcinoma cell lines); experiment: Anticancer activity against human Panel breast (Carcinoma cell lines) assessed as lethality incubated for 48 hrs by Sulphorhodamine B assay; format: functional; settings: read-out: LC50 (the source's name)
[16] = test system: Panel ovarian (Carcinoma cell lines); experiment: Anticancer activity against human Panel ovarian (Carcinoma cell lines) assessed as lethality incubated for 48 hrs by Sulphorhodamine B assay; format: functional
[17] = biological target: DNA topoisomerase 2-alpha (Homo sapiens) (UniProt P11388); experiment: Inhibition of human DNA topoisomerase II-alpha mediated supercoiled pHOT1 plasmid DNA relaxation at 100 uM incubated for 30 mins by ethidium bromide staining based agarose gel electrophoresis analysis; how it was run: as §2
[18] = test system: Panel leukemia (Carcinoma cell lines); experiment: Anticancer activity against human Panel leukemia (Carcinoma cell lines) assessed as cell growth inhibition incubated for 48 hrs by Sulphorhodamine B assay; format: functional; how it was run: as §1
[19] = test system: Panel CNS (Carcinoma cell lines); experiment: Anticancer activity against human Panel CNS (Carcinoma cell lines) assessed as cell growth inhibition incubated for 48 hrs by Sulphorhodamine B assay; format: functional; how it was run: as §1
[20] = test system: Panel renal (Carcinoma cell lines); experiment: Anticancer activity against human Panel renal (Carcinoma cell lines) assessed as lethality incubated for 48 hrs by Sulphorhodamine B assay; format: functional
[21] = test system: Panel ovarian (Carcinoma cell lines); experiment: Anticancer activity against human Panel ovarian (Carcinoma cell lines) assessed as cell growth inhibition incubated for 48 hrs by Sulphorhodamine B assay; format: functional; how it was run: as §1
[22] = biological target: DNA topoisomerase 2-alpha (Homo sapiens) (UniProt P11388); experiment: Inhibition of human DNA topoisomerase II-alpha mediated supercoiled pHOT1 plasmid DNA relaxation at 50 uM incubated for 30 mins by ethidium bromide staining based agarose gel electrophoresis analysis; how it was run: as §2
Calf thymus DNA [23] = experiment: Displacement of Ethidium bromide from calf thymus DNA/EtBr complex assessed as decrease in fluorescent intensity by fluorescence based EtBr-displacement assay; format: nucleic-acid assay; settings: Bos taurus
How it was run: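 ct-DNA (0–20 μM) was pre-mixed with ethidium bromide, diluted from a 1 mM stock. Compound was then added in 2 μM steps up to 50 μM, with mixing after each addition. Emission was recorded with excitation at 480 nm.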

Sequence of DNA topoisomerase 2-alpha (Homo sapiens) (P11388 whole entry): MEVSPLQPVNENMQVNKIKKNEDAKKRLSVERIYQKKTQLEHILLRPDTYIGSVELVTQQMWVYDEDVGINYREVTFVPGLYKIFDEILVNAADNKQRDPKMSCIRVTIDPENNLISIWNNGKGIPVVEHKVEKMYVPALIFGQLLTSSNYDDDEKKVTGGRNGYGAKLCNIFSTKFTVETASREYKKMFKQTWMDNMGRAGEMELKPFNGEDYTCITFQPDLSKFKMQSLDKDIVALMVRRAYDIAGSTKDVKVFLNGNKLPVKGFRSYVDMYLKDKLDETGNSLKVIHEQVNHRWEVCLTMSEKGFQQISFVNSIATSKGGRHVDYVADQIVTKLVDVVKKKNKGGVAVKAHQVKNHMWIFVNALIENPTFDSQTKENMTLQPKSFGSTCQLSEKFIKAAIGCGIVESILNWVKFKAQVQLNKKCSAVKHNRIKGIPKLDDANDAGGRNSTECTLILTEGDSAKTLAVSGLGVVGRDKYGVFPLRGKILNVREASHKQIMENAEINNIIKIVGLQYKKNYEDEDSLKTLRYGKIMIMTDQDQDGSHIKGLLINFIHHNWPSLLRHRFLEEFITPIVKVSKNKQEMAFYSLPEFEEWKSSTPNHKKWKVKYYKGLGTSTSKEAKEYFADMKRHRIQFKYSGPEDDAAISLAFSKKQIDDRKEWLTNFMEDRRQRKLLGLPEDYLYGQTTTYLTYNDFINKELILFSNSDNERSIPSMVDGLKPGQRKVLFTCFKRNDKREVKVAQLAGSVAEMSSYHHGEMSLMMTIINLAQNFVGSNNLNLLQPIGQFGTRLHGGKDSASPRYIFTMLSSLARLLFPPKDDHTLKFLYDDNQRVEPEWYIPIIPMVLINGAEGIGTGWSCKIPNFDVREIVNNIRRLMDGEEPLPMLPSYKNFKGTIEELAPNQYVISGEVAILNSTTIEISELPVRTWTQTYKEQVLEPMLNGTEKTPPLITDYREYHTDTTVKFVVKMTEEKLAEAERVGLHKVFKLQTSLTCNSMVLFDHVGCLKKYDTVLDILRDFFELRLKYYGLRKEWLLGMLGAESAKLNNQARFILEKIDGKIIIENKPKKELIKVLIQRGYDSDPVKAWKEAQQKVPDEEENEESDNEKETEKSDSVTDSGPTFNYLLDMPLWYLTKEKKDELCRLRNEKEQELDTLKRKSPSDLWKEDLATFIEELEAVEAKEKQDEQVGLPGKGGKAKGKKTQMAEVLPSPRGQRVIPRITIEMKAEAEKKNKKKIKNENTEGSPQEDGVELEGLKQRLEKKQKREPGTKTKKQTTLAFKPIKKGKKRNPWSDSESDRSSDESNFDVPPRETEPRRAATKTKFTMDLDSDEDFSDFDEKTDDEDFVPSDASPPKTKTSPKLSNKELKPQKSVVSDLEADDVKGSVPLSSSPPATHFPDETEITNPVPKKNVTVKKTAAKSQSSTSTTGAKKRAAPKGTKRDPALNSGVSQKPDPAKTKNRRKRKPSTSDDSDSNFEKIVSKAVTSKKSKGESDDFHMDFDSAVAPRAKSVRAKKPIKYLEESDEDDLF
Sequence of Albumin (P02769 whole entry): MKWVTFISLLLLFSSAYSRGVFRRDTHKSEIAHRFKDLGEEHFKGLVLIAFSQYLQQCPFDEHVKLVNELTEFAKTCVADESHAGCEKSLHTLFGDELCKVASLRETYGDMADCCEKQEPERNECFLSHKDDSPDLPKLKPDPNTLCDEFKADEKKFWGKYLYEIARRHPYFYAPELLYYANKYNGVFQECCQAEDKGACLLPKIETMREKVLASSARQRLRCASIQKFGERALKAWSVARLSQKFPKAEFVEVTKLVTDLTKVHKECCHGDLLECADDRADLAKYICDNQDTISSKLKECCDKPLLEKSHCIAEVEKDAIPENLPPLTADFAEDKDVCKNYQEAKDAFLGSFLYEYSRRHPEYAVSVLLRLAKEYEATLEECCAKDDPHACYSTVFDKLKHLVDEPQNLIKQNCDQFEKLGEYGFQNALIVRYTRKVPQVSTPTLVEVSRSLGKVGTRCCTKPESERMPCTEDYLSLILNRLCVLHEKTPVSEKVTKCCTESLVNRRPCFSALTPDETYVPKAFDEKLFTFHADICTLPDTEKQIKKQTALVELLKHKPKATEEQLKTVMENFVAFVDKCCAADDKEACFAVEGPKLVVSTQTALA

OCCN1CCN(c2nc(Nc3ccc(-c4nc5ccccc5[nH]4)cc3)c3cn[nH]c3n2)CC1 was tested, and the TGI [1] was 3.59 µM, the GI50 [2] was 1.76 µM and the TGI [3] was 3.83 µM. The Activity (Calf thymus DNA [4]) was “Active”, the TGI [5] was 3.26 µM and the GI50 [6] was 1.49 µM. For the same molecule, the Activity (Albumin) was “Active”, the Activity (Calf thymus DNA [7]) was “Active” and the GI50 [8] was 1.81 µM. The LC50 (lethal concentration, 50% cell kill) [9] was 5.71 µM, the GI50 [10] was 0.72 µM and the inhibition [11] was “Active”. It also gave a GI50 [12] of 1.8 µM, an LC50 (concentration killing 50% of cells) [13] of 5.72 µM and an LC50 [14] of 5.97 µM. For the same molecule, the CC50 [15] was 7.02 µM, the LC50 (concentration killing 50% of cells) [16] was 6.09 µM and the inhibition [17] was “Active”. For the same molecule, the GI50 [18] was 0.44 µM, the GI50 [19] was 1.47 µM and the LC50 (50% lethal concentration) [20] was 5.85 µM. The GI50 [21] was 1.84 µM, the inhibition [22] was “Active” and the Activity (Calf thymus DNA [23]) was “Active”.

Fc1ccc(Nc2nc(Nc3ccc(-c4nc5ccccc5[nH]4)cc3)c3cn[nH]c3n2)cc1 showed a TGI [1] of 6.77 µM, a GI50 [2] of 1.84 µM and a TGI [3] of 4.8 µM. For the same molecule, the Activity (Calf thymus DNA [4]) was “Active”, the TGI [5] was 7.35 µM and the GI50 [6] was 1.95 µM. The Activity (Albumin) was “Active”, the Activity (Calf thymus DNA [7]) was “Active” and the GI50 [8] was 2.8 µM. For the same molecule, the LC50 (lethal concentration, 50% cell kill) [9] was 6.8 µM, the GI50 [10] was 1.78 µM and the inhibition [11] was “Active”. The GI50 [12] was 1.99 µM, the LC50 (concentration killing 50% of cells) [13] was 20.4 µM and the LC50 [14] was 9.22 µM. The CC50 [15] was 19 µM, the LC50 (concentration killing 50% of cells) [16] was 28.9 µM and the inhibition [17] was “Active”. The GI50 [18] was 2.62 µM, the GI50 [19] was 2.06 µM and the LC50 (50% lethal concentration) [20] was 18.2 µM. The GI50 [21] was 2.49 µM, the inhibition [22] was “Active” and the Activity (Calf thymus DNA [23]) was “Active”.

From ChEMBL document CHEMBL5260793, “Novel pyrazolo[3,4-d]pyrimidine with 4-(1H-benzimidazol-2-yl)-phenylamine as broad spectrum anticancer agents: Synthesis, cell based assay, topoisomerase inhibition, DNA intercalation and bovine serum albumin studies” (Eur J Med Chem, 2017)
